Assay outcomes from PubChem BioAssay.
Sampled rows, rich in hits. Any-hit rate of the full collection: about 3.5%.
RGS4 act – RGS4 potentiators or activators, primary screen, cell-based, HEK293 M3R inducible RGS4, calcium flux | carbachol calcium flux Fluo4; active compounds read low | AID 463111, 2010 | B-score at 10 µM | hit rate 0.92% among 310,000;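 active = B-score of the integrated calcium signal more than 4 SD below the library mean, with starting fluorescence not abnormally high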;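 note: negative B-score means reduced calcium response which marks RGS4 activation or potentiation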
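Also added: carbachol at ECmax as muscarinic agonist stimulus; Assay system: HEK293 cells with stable M3R and inducible RGS4; Timing: overnight RGS4 induction, 30 min dye load 37 °C, 20 min compound RT; Measured by: Fluo4-AM (2 µM) calcium-flux fluorescence, kinetic read.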
MrgX1 ag – agonists of human MrgX1 receptor, primary screen, HEK293 cells, Fluo-4 calcium flux | Mas-related G-protein coupled receptor member X1 (Homo sapiens), Q96LB2 | Fluo-4 calcium fluorescence, agonist mode; active compounds read high | B-score at 10 µM | hit rate 0.44% among 310,000 | AID 588627, 2011;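 active = calcium response B-score plate-corrected fluorescence ratio at least 3 library SD, with starting fluorescence B-score inside 5 SD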
Target sequence (Q96LB2 whole entry, looked up): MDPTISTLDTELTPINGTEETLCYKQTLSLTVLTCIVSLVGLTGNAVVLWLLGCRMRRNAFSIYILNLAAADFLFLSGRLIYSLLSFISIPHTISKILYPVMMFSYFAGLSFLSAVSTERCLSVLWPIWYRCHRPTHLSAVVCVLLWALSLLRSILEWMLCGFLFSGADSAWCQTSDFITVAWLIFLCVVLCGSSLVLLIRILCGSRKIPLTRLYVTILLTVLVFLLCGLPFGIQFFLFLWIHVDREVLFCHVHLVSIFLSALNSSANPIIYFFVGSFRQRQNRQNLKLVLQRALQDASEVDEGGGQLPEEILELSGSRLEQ
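Test system: Stable human MrgX1 HEK293 cell line | Schedule: Overnight plating before 1 h dye loading | Read-out basis: Baseline-normalised fluorescence change ratio, B-scored | Detection: Kinetic calcium dye fluorescence, Fluo-4 NW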
MrgX1 allo act – positive allosteric modulators of MrgX1, primary screen, HEK293 cells, Fluo-4 calcium flux | FDSS; active compounds read high | B-score at 10 µM | hit rate 0.63% among 310,000 | AID 588675, 2011;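 active = plate-corrected calcium response at least 3 library SD above typical, normal starting fluorescence, not activating the receptor alone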;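 note: compound read alongside a low EC10 to EC30 dose of BAM8-22 agonist; peak minus trough fluorescence over baseline measured at the second addition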
RGS4 inh – RGS4 inhibitors, primary screen, cell-based, HEK293 M3R inducible RGS4, calcium flux; B-score at 10 µM; Fluo-4 calcium flux; active compounds read high; triggered by carbachol at its EC20; hit rate 0.45% among 310,000; Regulator of G-protein signaling 4 (Homo sapiens), P49798; AID 463165, 2010;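 active = B-score, a plate-corrected calcium signal, over three deviations above library mean, with baseline fluorescence within five deviations of library mean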;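 note: RGS4 expression induced by doxycycline in cells with stable M3 receptor; B-score is computed from the integrated fluorescence ratio over baseline after carbachol; higher B-score means a larger calcium signal and so more RGS4 inhibition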
Target sequence (P49798 whole entry, looked up): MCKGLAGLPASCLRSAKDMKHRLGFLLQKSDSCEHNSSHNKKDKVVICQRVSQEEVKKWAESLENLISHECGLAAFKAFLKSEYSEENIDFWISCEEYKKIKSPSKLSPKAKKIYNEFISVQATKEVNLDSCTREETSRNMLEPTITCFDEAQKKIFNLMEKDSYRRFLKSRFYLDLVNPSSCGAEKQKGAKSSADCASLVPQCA
MrgX1 antagonist – antagonists of human MrgX1 receptor, primary screen, HEK293 cells, Fluo-4 calcium flux; Mas-related G-protein coupled receptor member X1 (Homo sapiens), Q96LB2; BAM8-22 antagonism; active compounds read low; B-score at 10 µM; hit rate 1.3% among 310,000;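 active = calcium-response B-score plate-corrected more than 3 library SD below zero, starting fluorescence within 5 deviations, no agonist response on first addition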;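 note: peak minus trough fluorescence over baseline after final BAM8-22 challenge near maximal dose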
RGS4 act valid – reduced carbachol calcium response, RGS4-induced M3R cells, confirmation, RGS4 activator project, cell-based, HEK293 M3R/RGS4 inducible, calcium flux, duplicate; hit rate 89% among 1,100; shares compounds with RGS4 act; carbachol calcium flux Fluo4; inhibition, % at 10 µM;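 active = inhibition above 3 SD of the buffer control wells, cut at about 41% in these data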;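 note: signal is the integrated peak-minus-minimum Fluo4 fluorescence over baseline ratio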
M3R Ca counter – counter-screen for RGS4 activators: effect in non-induced cells; shares compounds with RGS4 act; HEK293 M3R non-induced RGS4, Fluo4 calcium flux; after carbachol challenge at its EC90; inhibition, % at 10 µM; hit rate 82% among 1,100; AID 602283;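 active = inhibition exceeding 3 SD of buffer-only control wells, cut at about 26% in these data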;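 note: percent drop in integrated peak-minus-baseline over baseline Fluo4 ratio after carbachol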
* marks the source's active call; other numbers are inactive results.

Results for c1ccc(Cn2c(CN3CCCC3)nc3ccccc32)cc1 ?
RGS4 act: -8.5*; MrgX1 ag: inactive; MrgX1 allo act: inactive; RGS4 inh: inactive; MrgX1 antagonist: inactive; RGS4 act valid: 0; M3R Ca counter: 84*

How did O=C(c1cccc(S(=O)(=O)N2CCN(c3ccccc3)CC2)c1)N1CCN(c2ccccc2O)CC1 do in these assays?
RGS4 act: inactive; MrgX1 ag: inactive; MrgX1 allo act: inactive; RGS4 inh: inactive; MrgX1 antagonist: inactive

What do the screens show for `CCOC(=O)CSc1nc(C2CC2)cc(-c2ccc(F)cc2)c1C#N`?
RGS4 act: -8.5*; MrgX1 ag: inactive; MrgX1 allo act: inactive; RGS4 inh: inactive; MrgX1 antagonist: inactive; RGS4 act valid: 66*; M3R Ca counter: 0

What do the screens show for `COc1cccc(-c2nc3c(c(SCC(=O)N4CCOCC4)n2)Cc2c(CO)cnc(C)c2O3)c1`?
RGS4 act: -8.1*; MrgX1 ag: inactive; MrgX1 allo act: inactive; RGS4 inh: inactive; MrgX1 antagonist: inactive; RGS4 act valid: 40*; M3R Ca counter: 84*

How did NS(=O)(=O)c1ccc(N2N=C(c3ccccc3)CC2c2cccc(F)c2)cc1 (configuration not stated) do in these assays?
RGS4 act: inactive; MrgX1 ag: inactive; MrgX1 allo act: inactive; RGS4 inh: inactive; MrgX1 antagonist: inactive

What do the screens show for `Cn1cc(CN2C[C@]3(C)C[C@H]2CC(C)(C)C3)c(-c2ccc3c(c2)OCCO3)n1`?
RGS4 act: -8.9*; MrgX1 ag: inactive; MrgX1 allo act: inactive; RGS4 inh: inactive; MrgX1 antagonist: inactive; RGS4 act valid: 88*; M3R Ca counter: 47*

How did Cc1ccccc1OCc1n(CC(=O)OC2CC(C)CCC2C(C)C)c2ccccc2[n+]1C (configuration not stated) do in these assays?
RGS4 act: -13*; MrgX1 ag: inactive; MrgX1 allo act: inactive; RGS4 inh: inactive; MrgX1 antagonist: -7.2*; RGS4 act valid: 92*; M3R Ca counter: 91*

Results for O=C(C[n+]1ccccc1)N1c2ccccc2Sc2ccccc21 ?
RGS4 act: -12*; MrgX1 ag: inactive; MrgX1 allo act: inactive; RGS4 inh: inactive; MrgX1 antagonist: inactive; RGS4 act valid: 93*; M3R Ca counter: 96*

What do the screens show for `COC(=O)c1ccc(NC(=O)Cn2nnc(-c3cccs3)n2)cc1`?
RGS4 act: inactive; MrgX1 ag: inactive; MrgX1 allo act: inactive; RGS4 inh: inactive; MrgX1 antagonist: inactive

Results for CCCCCCCOC(=O)c1ccc(OC(=O)c2cccnc2)cc1 ?
RGS4 act: -8.4*; MrgX1 ag: inactive; MrgX1 allo act: inactive; RGS4 inh: inactive; MrgX1 antagonist: inactive; RGS4 act valid: 90*; M3R Ca counter: 59*

What do the screens show for `O=C(Nc1ccccc1N1CCN(C(=O)c2ccccc2)CC1)c1ccc(Br)o1`?
RGS4 act: -7.8*; MrgX1 ag: inactive; MrgX1 allo act: inactive; RGS4 inh: inactive; MrgX1 antagonist: inactive; RGS4 act valid: 48*; M3R Ca counter: 0

What do the screens show for `CC(C)CC(NC(=O)c1ccc(Cl)cc1)C(=O)OCC(=O)c1ccc2c(c1)NC(=O)CO2` (configuration not stated)?
RGS4 act: -12*; MrgX1 ag: inactive; MrgX1 allo act: inactive; RGS4 inh: inactive; MrgX1 antagonist: inactive; RGS4 act valid: 90*; M3R Ca counter: 80*

What do the screens show for `CC(NC(=O)CN1c2cccc3cccc(c23)S1(=O)=O)c1ccc(S(N)(=O)=O)cc1` (configuration not stated)?
RGS4 act: inactive; MrgX1 ag: inactive; MrgX1 allo act: inactive; RGS4 inh: inactive; MrgX1 antagonist: inactive

Results for O=C(c1cc(-c2cccc(Cl)c2)nc2ccccc12)N1CCN(c2ccccn2)CC1 ?
RGS4 act: -8.4*; MrgX1 ag: inactive; MrgX1 allo act: inactive; RGS4 inh: inactive; MrgX1 antagonist: inactive; RGS4 act valid: 56*; M3R Ca counter: 0

Results for CCc1nnc(NC(=O)CSc2nc(C)cs2)s1 ?
RGS4 act: inactive; MrgX1 ag: inactive; MrgX1 allo act: inactive; RGS4 inh: inactive; MrgX1 antagonist: inactive

How did Cc1ccc(N/N=C(/Sc2nnnn2-c2ccccc2)C(=O)c2ccccc2)cc1 do in these assays?
RGS4 act: -16*; MrgX1 ag: inactive; MrgX1 allo act: inactive; RGS4 inh: inactive; MrgX1 antagonist: inactive; RGS4 act valid: 0; M3R Ca counter: 0

How did CCOC(=O)CSCc1csc(CC(=O)Nc2ccccc2C)n1 do in these assays?
RGS4 act: inactive; MrgX1 ag: inactive; MrgX1 allo act: inactive; RGS4 inh: inactive; MrgX1 antagonist: inactive

What do the screens show for `CCOC(=O)[C@H]1[C@H]2COc3cc(OC)ccc3[C@@H]2N2C(=O)c3cc(OC)c(OC)cc3NC(=O)[C@@]12C`?
MrgX1 ag: inactive; MrgX1 allo act: inactive; MrgX1 antagonist: inactive

Results for O=C(Nc1ccc(N2CCN(C(=O)c3ccco3)CC2)c(Cl)c1)c1cc2ccccc2o1 ?
RGS4 act: -8.7*; MrgX1 ag: inactive; MrgX1 allo act: inactive; RGS4 inh: inactive; MrgX1 antagonist: inactive; RGS4 act valid: 93*; M3R Ca counter: 64*

How did OCC1(Cc2ccccc2C(F)(F)F)CCN(Cc2ccccc2)CC1 do in these assays?
RGS4 act: inactive; MrgX1 ag: inactive; MrgX1 allo act: inactive; RGS4 inh: inactive; MrgX1 antagonist: inactive

How did COc1ccc(C(=O)NCCCn2cccn2)cc1OC1CCN(C(C)=O)CC1 do in these assays?
RGS4 act: inactive; RGS4 inh: inactive

Results for O=C1NC(c2ccccc2)=C(c2ccc3ccccc3n2)C(c2ccccc2)N1 (configuration not stated) ?
RGS4 act: inactive; MrgX1 ag: inactive; MrgX1 allo act: inactive; RGS4 inh: inactive; MrgX1 antagonist: inactive

Results for CCCCc1n[nH]c(=S)n1Cc1ccc(C)cc1 ?
RGS4 act: -8.3*; MrgX1 ag: inactive; MrgX1 allo act: inactive; RGS4 inh: inactive; MrgX1 antagonist: inactive; RGS4 act valid: 72*; M3R Ca counter: 29*

Results for CC(=O)NCCn1c(SCC(=O)NCC2CCCO2)nc2ccccc2c1=O (configuration not stated) ?
RGS4 act: inactive; MrgX1 ag: inactive; MrgX1 allo act: inactive; RGS4 inh: inactive; MrgX1 antagonist: inactive
